Among the data in ChEMBL document CHEMBL4251658, “Cytotoxic and Noncytotoxic Metabolites from Teratosphaeria sp. FL2137, a Fungus Associated with Pinus clausa” (J Nat Prod, 2018) are IC50 values, retold here.

Usually IC50 stands for the concentration needed to halve the response being measured. The low end stands for greater potency in that assay, the high end for weaker potency in that assay.

What all share (assay type): functional, cell-based
One test deals with NCI-H460. The test can be described thus: Cytotoxicity against human NCI-H460 cells by resazurin dye based Alamar blue assay. Put shortly:
(§1)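 Resazurin-based colorimetric (Alamar Blue) read-out of in vitro cytotoxicity in human cancer lines: NCI-H460 non-small-cell lung, SF-268 CNS glioma, MCF-7 breast, PC-3M metastatic prostate adenocarcinoma, MDA-MB-231 breast adenocarcinoma. Doxorubicin served as positive control and DMSO as negative control. Run in triplicate. Compounds tested up to 5.0 μM; IC50 values derived.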
On the technique in general: The colour change of resazurin is a common sign of viable cells or microbes.

In another test the test system is SF-268. Kind of test: Cytotoxicity against human SF268 cells by resazurin dye based Alamar blue assay. Put shortly:
as §1

In another test the test system is MCF7. Kind of test: Cytotoxicity against human MCF7 cells by resazurin dye based Alamar blue assay. Put shortly: as §1
For a further test, the system named is PC-3M. Kind of test: Cytotoxicity against human PC3M cells by resazurin dye based Alamar blue assay. The method in brief:
as §1

The next test concerns MDA-MB-231. Kind of test: Cytotoxicity against human MDA-MB-231 cells by resazurin dye based Alamar blue assay. Put shortly: as §1

Turning to `COc1cc(O)c2c(c1)C(=O)C(C)=CC2=O`, the IC50 is greater than 5 µM with NCI-H460; greater than 5 µM in the test on SF-268; 3.1 µM with MCF7; 4.9 µM in the test with PC-3M; 1.2 µM in the test with MDA-MB-231.
Take `COc1cccc2c1C(=O)c1c(O)c3c(c(O)c1C2=O)C[C@@](O)(C(=O)CO)C[C@@H]3O[C@H]1C[C@H](N)[C@H](O)[C@H](C)O1` [DOXORUBICIN]: the values for the IC50 with NCI-H460, in the test with PC-3M and in the test on MDA-MB-231 were 0.4 µM, 0.2 µM and 0.6 µM, respectively.
Consider `COc1cc(O)c2c(c1)C(=O)c1cocc1C2=O` [MONOSPORASCONE], for which the IC50 was greater than 5 µM in the test with NCI-H460; greater than 5 µM in the test with SF-268; greater than 5 µM in the test with MCF7; greater than 5 µM in the test with PC-3M; 3.8 µM in the test with MDA-MB-231.
